Test results: ChEMBL document CHEMBL5055648, “Design, synthesis, and biological evaluation of novel Bcr-AblT315I inhibitors incorporating amino acids as flexible linker” (Bioorg Med Chem, 2021)
Calls of active or inactive are those of the source. The rule behind the calls is not given here.

Columns and labels:
Bcr/Abl fusion protein [1] = target: Bcr/Abl fusion protein (Homo sapiens, UniProt P00519, T315I); assay: Inhibition of wild type Bcr-Abl T315I mutant (unknown origin) incubated for 1 hr in presence of ATP by ADP-Glo kinase assay; format: protein assay
K562 [2] = assay: Antiproliferative activity against human K562 cells assessed as inhibition of cell proliferation incubated for 48 hrs by MTT assay; format: functional, cell-based; details: K562, 48 h
Method in brief: (§1)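 MTT growth assay. K562 and K562R (T315I) cells grown in RPMI 1640 with 10% FBS. Hek293 and EA.hy926 cells grown in DMEM with 10% FBS. About 2.5 × 10^3 exponential-phase cells per well, preincubated 12 h at 37 °C in 5% CO2. Serially diluted compounds added for 48 h, then MTT at 0.5 mg/mL final for 4 h. Formazan dissolved in DMSO, A490 read, IC50 calculated from inhibition ratios.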

Bcr/Abl fusion protein [3] = target: Bcr/Abl fusion protein (Homo sapiens, UniProt P00519); assay: Inhibition of wild type Bcr-Abl (unknown origin) incubated for 1 hr in presence of ATP by ADP-Glo kinase assay; format: protein assay
EA.hy 926 = assay: Cytotoxicity against human EA.hy926 cells assessed as cell growth inhibition incubated for 48 hrs by MTT assay; format: cell-based; details: ea.hy 926, 48 h; method in brief: as §1
K562 [4] = assay: Induction of apoptosis in human K562 cells assessed as early apoptotic cells at 20 uM after 48 hrs by annexinV/FITC-propidium iodide staining based flow cytometry (reference value: 2.98 %); format: functional
K562 [5] = assay: Induction of apoptosis in human K562 cells assessed as viable cells at 10 uM after 48 hrs by annexinV/FITC-propidium iodide staining based flow cytometry (reference value: 84.19 %); format: functional; details: read-out: Activity
K562 [6] = assay: Induction of apoptosis in human K562 cells assessed as necrotic cells at 20 uM after 48 hrs by annexinV/FITC-propidium iodide staining based flow cytometry (reference value: 0.23 %); format: functional
K562 [7] = assay: Induction of apoptosis in human K562 cells assessed as necrotic cells at 10 uM after 48 hrs by annexinV/FITC-propidium iodide staining based flow cytometry (reference value: 0.23 %); format: functional
K562 [8] = assay: Induction of apoptosis in human K562 cells assessed as late apoptotic cells at 10 uM after 48 hrs by annexinV/FITC-propidium iodide staining based flow cytometry (reference value: 12.60 %); format: functional
[9] = target: T1, Bcr/Abl fusion protein (Homo sapiens) (UniProt P00519+P11274); assay: Inhibition of Bcr-Abl phosphorylation in human K562 cells at 10 uM measured after 48 hrs by Western blot analysis; format: cell-based
Method in brief: (§2)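 Western blot. K562 cells treated 48 h with DMSO vehicle or compound at 1, 5, 10 or 15 µM. Lysates were normalized by BCA and equal protein run on SDS-PAGE, then transferred to PVDF and blocked in 5% milk/TBS-0.1% Tween-20. Probed overnight at 4 °C with p-Bcr-Abl and GAPDH antibodies, then with HRP secondaries for 2 h at room temperature. Read-out was p-Bcr-Abl/GAPDH ratio.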

K562 [10] = assay: Induction of apoptosis in human K562 cells assessed as early apoptotic cells at 1 uM after 48 hrs by annexinV/FITC-propidium iodide staining based flow cytometry (reference value: 2.98 %); format: functional
K562 [11] = assay: Induction of apoptosis in human K562 cells assessed as late apoptotic cells at 20 uM after 48 hrs by annexinV/FITC-propidium iodide staining based flow cytometry (reference value: 12.60 %); format: functional
K562 [12] = assay: Induction of apoptosis in human K562 cells assessed as viable cells at 1 uM after 48 hrs by annexinV/FITC-propidium iodide staining based flow cytometry (reference value: 84.19 %); format: functional; details: read-out: Activity
K562 [13] = assay: Induction of apoptosis in human K562 cells assessed as early apoptotic cells at 10 uM after 48 hrs by annexinV/FITC-propidium iodide staining based flow cytometry (reference value: 2.98 %); format: functional
HEK293 = assay: Cytotoxicity against human HEK293 cells assessed as cell growth inhibition incubated for 48 hrs by MTT assay; format: cell-based; details: hek293, 48 h; method in brief: as §1
K562 [14] = assay: Induction of apoptosis in human K562 cells assessed as late apoptotic cells at 1 uM after 48 hrs by annexinV/FITC-propidium iodide staining based flow cytometry (reference value: 12.60 %); format: functional
K-562R [15] = assay: Antiproliferative activity against T315I mutant expressing human K-562R cells assessed as inhibition of cell proliferation incubated for 48 hrs by MTT assay; format: functional, cell-based; method in brief: as §1
K562 [16] = assay: Induction of apoptosis in human K562 cells assessed as necrotic cells at 1 uM after 48 hrs by annexinV/FITC-propidium iodide staining based flow cytometry (reference value: 0.23 %); format: functional
[17] = target: T1, Bcr/Abl fusion protein (Homo sapiens); assay: Inhibition of Bcr-Abl in human K562 cells assessed as decrease in tyrosine phosphorylation measured after 48 hrs by Western blot analysis; format: cell-based; details: dose 1-15 µM; method in brief: as §2
K562 [18] = assay: Induction of apoptosis in human K562 cells assessed as viable cells at 20 uM after 48 hrs by annexinV/FITC-propidium iodide staining based flow cytometry (reference value: 84.19 %); format: functional; details: read-out: Activity
K-562R [19] = assay: Antiproliferative activity against T315I mutant expressing human K-562R cells assessed as inhibition of cell proliferation at 100 uM incubated for 48 hrs by MTT assay relative to control; format: functional; method in brief: as §1

| SMILES | IC50 (Bcr/Abl fusion protein [1]) | IC50 (K562 [2]) | IC50 (Bcr/Abl fusion protein [3]) | also measured |
| --- | --- | --- | --- | --- |
| O=C(NC1CC1)c1cncc(-c2cccc(C(=O)N[C@H]3CN[C@@H](C(=O)Nc4ccc(Cl)c(C(F)(F)F)c4)C3)c2)c1 | 26.6 µM | 27.3 µM | 16 µM | – |
| CC(C)(C)C(=O)Nc1ccc(-c2cccc(C(=O)N[C@H]3CN[C@@H](C(=O)Nc4ccc(Cl)c(C(F)(F)F)c4)C3)c2)cn1 | 147 µM | 28 µM | 4.63 µM | – |
| CC(=O)Nc1ccc(-c2cccc(C(=O)N[C@@H](C)C(=O)Nc3ccc(Cl)c(C(F)(F)F)c3)c2)cn1 | 38.6 µM | 42.8 µM | 0.6 µM | – |
| C[C@H](NC(=O)c1ccc(-c2ccc(N)nc2)cc1)C(=O)Nc1ccc(Cl)c(C(F)(F)F)c1 | 7.51 µM | 5.95 µM | 0.77 µM | – |
| CCN(CC)C(=O)c1cncc(-c2ccc(C(=O)N[C@@H](C)C(=O)Nc3ccc(Cl)c(C(F)(F)F)c3)cc2)c1 | 59.9 µM | 20.2 µM | 0.011 µM | – |
| CCN(CC)C(=O)c1cncc(-c2cccc(C(=O)N[C@@H](C)C(=O)Nc3ccc(Cl)c(C(F)(F)F)c3)c2)c1 | 86 µM | 29.9 µM | 0.29 µM | – |
| Nc1ccc(-c2cccc(C(=O)N[C@H]3CN[C@@H](C(=O)Nc4ccc(Cl)c(C(F)(F)F)c4)C3)c2)cn1 | 103 µM | 20 µM | 12 µM | – |
| C[C@H](NC(=O)c1ccc(-c2cncc(C(=O)NCCN(C)C)c2)cc1)C(=O)Nc1ccc(Cl)c(C(F)(F)F)c1 | 2.28 µM | 4.65 µM | 6.62 µM | – |
| CC(=O)Nc1ccc(-c2ccc(C(=O)N[C@@H](C)C(=O)Nc3ccc(Cl)c(C(F)(F)F)c3)cc2)cn1 | 22.4 µM | 107 µM | 0.2 µM | – |
| C[C@H](NC(=O)c1cccc(-c2ccc(N)nc2)c1)C(=O)Nc1ccc(Cl)c(C(F)(F)F)c1 | 86.8 µM | 8.09 µM | 4.4 µM | – |
| C[C@H](NC(=O)c1ccc(-c2cncc(C(=O)NC3CC3)c2)cc1)C(=O)Nc1ccc(Cl)c(C(F)(F)F)c1 | 4.99 µM | 396 µM | 9.38 µM | – |
| C[C@H](NC(=O)c1cccc(-c2ccc(NS(C)(=O)=O)nc2)c1)C(=O)Nc1ccc(Cl)c(C(F)(F)F)c1 | 129 µM | 4.66 µM | 3.34 µM | – |
| O=C(NC1CC1)c1cncc(-c2ccc(C(=O)N[C@H]3CN[C@@H](C(=O)Nc4ccc(Cl)c(C(F)(F)F)c4)C3)cc2)c1 | 39 µM | 65.3 µM | 61.2 µM | – |
| CC(=O)Nc1ccc(-c2ccc(C(=O)N[C@H]3CN[C@@H](C(=O)Nc4ccc(Cl)c(C(F)(F)F)c4)C3)cc2)cn1 | 13 µM | 22.8 µM | 34.5 µM | – |
| CN(C)CCNC(=O)c1cncc(-c2cccc(C(=O)N[C@H]3CN[C@@H](C(=O)Nc4ccc(Cl)c(C(F)(F)F)c4)C3)c2)c1 | 21.7 µM | 19.8 µM | 2.41 µM | – |
| CC(C)(C)C(=O)Nc1ccc(-c2ccc(C(=O)N[C@H]3CN[C@@H](C(=O)Nc4ccc(Cl)c(C(F)(F)F)c4)C3)cc2)cn1 | 50.3 µM | 11.6 µM | 2.64 µM | – |
| C[C@H](NC(=O)c1ccc(-c2ccc(NC(=O)C(C)(C)C)nc2)cc1)C(=O)Nc1ccc(Cl)c(C(F)(F)F)c1 | 0.53 µM | 7.45 µM | 0.041 µM | Activity (EA.hy 926): Non-Toxic; Activity (K562 [4]): 11.48%; viability at 10 µM (K562 [5]): 36.5%; Activity (K562 [6]): 1.65%; Activity (K562 [7]): 4.57%; Activity (K562 [8]): 48.96%; inhibition [9]: Active; Activity (K562 [10]): 3.39%; Activity (K562 [11]): 50.94%; viability at 1 µM (K562 [12]): 74.5%; Activity (K562 [13]): 10.03%; Activity (HEK293): Non-Toxic; Activity (K562 [14]): 21.11%; IC50 (K-562R [15]): 9.1 µM; Activity (K562 [16]): 0.98%; inhibition [17]: Dose-dependent effect; viability at 20 µM (K562 [18]): 35.9% |
| CCN(CC)C(=O)c1cncc(-c2cccc(C(=O)N[C@H]3CN[C@@H](C(=O)Nc4ccc(Cl)c(C(F)(F)F)c4)C3)c2)c1 | 42.7 µM | 24.9 µM | 3.75 µM | – |
| CN(C)CCNC(=O)c1cncc(-c2ccc(C(=O)N[C@H]3CN[C@@H](C(=O)Nc4ccc(Cl)c(C(F)(F)F)c4)C3)cc2)c1 | 22.1 µM | 4.56 µM | 4.23 µM | – |
| CC(=O)Nc1ccc(-c2cccc(C(=O)N[C@H]3CN[C@@H](C(=O)Nc4ccc(Cl)c(C(F)(F)F)c4)C3)c2)cn1 | 24.6 µM | 8.71 µM | 0.49 µM | – |
| Cc1ccc(C(=O)Nc2ccc(CN3CCN(C)CC3)c(C(F)(F)F)c2)cc1C#Cc1cnc2cccnn12 [PONATINIB] | – | – | – | IC50 (K-562R [15]): 0.093 µM |
| C[C@H](NC(=O)c1cccc(-c2ccc(NC(=O)C(C)(C)C)nc2)c1)C(=O)Nc1ccc(Cl)c(C(F)(F)F)c1 | 244 µM | 18.4 µM | 4.48 µM | – |
| Cc1ccc(NC(=O)c2ccc(CN3CCN(C)CC3)cc2)cc1Nc1nccc(-c2cccnc2)n1 [IMATINIB] | – | – | – | inhibition at 100 µM (K-562R [19]): 45% |
| Nc1ccc(-c2ccc(C(=O)N[C@H]3CN[C@@H](C(=O)Nc4ccc(Cl)c(C(F)(F)F)c4)C3)cc2)cn1 | 14.1 µM | 9.13 µM | 9.18 µM | – |
| C[C@H](NC(=O)c1ccc(-c2ccc(NS(C)(=O)=O)nc2)cc1)C(=O)Nc1ccc(Cl)c(C(F)(F)F)c1 | 9.95 µM | 7.24 µM | 3.77 µM | – |
| C[C@H](NC(=O)c1cccc(-c2cncc(C(=O)NCCN(C)C)c2)c1)C(=O)Nc1ccc(Cl)c(C(F)(F)F)c1 | 2.41 µM | 7.92 µM | 0.64 µM | – |
| C[C@H](NC(=O)c1cccc(-c2cncc(C(=O)NC3CC3)c2)c1)C(=O)Nc1ccc(Cl)c(C(F)(F)F)c1 | 7.83 µM | 15.1 µM | 1.46 µM | – |
| CCN(CC)C(=O)c1cncc(-c2ccc(C(=O)N[C@H]3CN[C@@H](C(=O)Nc4ccc(Cl)c(C(F)(F)F)c4)C3)cc2)c1 | 50.5 µM | 55.5 µM | 7.4 µM | – |
| CS(=O)(=O)Nc1ccc(-c2ccc(C(=O)N[C@H]3CN[C@@H](C(=O)Nc4ccc(Cl)c(C(F)(F)F)c4)C3)cc2)cn1 | 36.9 µM | 45 µM | 0.15 µM | – |
| CS(=O)(=O)Nc1ccc(-c2cccc(C(=O)N[C@H]3CN[C@@H](C(=O)Nc4ccc(Cl)c(C(F)(F)F)c4)C3)c2)cn1 | 16.2 µM | 24.6 µM | 6.48 µM | – |
